Screening results: PubChem BioAssay, several laboratories
An excerpt weighted towards active compounds, which were near 12% of everything screened.
MT stabilizer – microtubule stabilizers in HeLa cells, primary screen, imaging, high-content imaging; HeLa tubulin immunostaining HCS, 24 h; share of cells brighter than vehicle mean+2SD; % tubulin-high responders, % at 10 µM; actives 0.83% (n = 200,000); AID 2205, 2009;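 active means plate Z-score above 3 for both tubulin-high and condensed-nucleus cell shares, with cell loss under 80%, at 10 µM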;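 further: anti alpha tubulin signal scored within the nucleus-defined area of each cell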
CHOP inhibitor – inhibitors of CHOP promoter induction, primary screen, cell-based, unfolded protein response, luciferase reporter; AID 2732, 2010; actives 3.8% (n = 220,000); CHO-K1 CHOP-promoter luciferase, tunicamycin-induced, 15-18 h; inhibition, % at 10 µM;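 active means compounds that reduced the stress-induced luciferase reporter signal by more than about 70% of percent inhibition, limit read from the data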
Lmaj promast – Leishmania major promastigote growth inhibition, primary screen; Leishmania major promastigotes, resazurin fluorescence viability; inhibition, % at 10 µM; actives 9% (n = 200,000); AID 1063, 2008; in the data active means inhibition above about 50%;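 further: promastigotes grown with compound for 44 hours at 28 °C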
bCat nuc transl – modulators of beta-catenin nuclear translocation, primary screen, imaging, HeLa cells, immunofluorescence, high-content; nuclear translocation activity, % at 5 µM; actives 0.3% (n = 190,000);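 active means nuclear translocation activity above 50% at 5 µM, with a well cell count of 50 or more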;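 further: per-cell ratio of nuclear to cytoplasmic median beta-catenin stain intensity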
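System: HeLa cells, endogenous beta-catenin; compound dosing: 5 µM primary single dose, 0.1% DMSO, 0.02–20 µM confirmation series; incubation: 24 h compound exposure at 37°C, 5% CO2; signal: beta-catenin immunofluorescence imaging with DAPI; evaluation: % activation, nuclear-to-cytoplasmic median beta-catenin signal ratio per cell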
Autophagy HCS – autophagy modulators in MEF cells, primary screen, imaging, high-content, MEF GFP-LC3; MEF GFP-LC3 puncta imaging; test concentration mostly 10 µM; calls only at 10 µM (by protocol); actives 0.98% (n = 190,000);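 active means percentage of spot-positive cells more than 3 SD above its plate mean, without a fluorescence outlier flag or 80% toxicity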
Dynein cargo inh – inhibitors of GR-EGFP nuclear translocation, primary screen, dynein cargo transport inhibitor project, imaging, high-content, 3617.4 mouse cells; test concentration mostly 20 µM; stimulated with dexamethasone, 1 µM; stronger effect = lower value; actives 0.47% (n = 220,000); z-score, hits read low;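 active means plate z-score of nuclear minus cytoplasmic receptor signal below a set negative limit, without overly bright fluorescence or cell loss, cut at about -3.5 in these data, passing the limit was not always enough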;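 further: z-score of nuclear minus cytoplasmic ring GR-EGFP intensity difference per well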
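medium = tetracycline-free induction medium containing charcoal-stripped FBS | probe or stimulus = dexamethasone, 1.0 µM final | timing = 48 h induction, then 1 h compound, then 30 min agonist, 37 °C | detection = automated 10x imaging of fixed Hoechst-stained cells | read-out basis = nuclear versus cytoplasmic GR-EGFP signal, averaged per well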
Numbers stand for hits; - = inactive; . = no result shown; + = active, no number.

SMILES | MT stabilizer | CHOP inhibitor | Lmaj promast | bCat nuc transl | Autophagy HCS | Dynein cargo inh
COc1cc(C(=O)OCC(=O)Nc2c(F)cccc2F)cc(OC)c1C | - | 93.7 | - | - | - | -
Cc1cc(C)c(S(=O)(=O)/N=C2/C=C(SCC(=O)O)C(=O)c3ccccc32)cc1C | - | - | 100 | - | - | -
CCOC(=O)c1c(C)[nH]c(C(=O)OCC(=O)Nc2cc(C)ccc2OC)c1C | - | - | - | - | + | -
N#Cc1nc(COc2ccc(Cl)cc2)oc1NCc1ccc2c(c1)OCO2 | - | 73.3 | 75.2 | . | - | -
CCN(CC)c1ccc(/C=N/NC(=O)c2ccco2)cc1 | 20.1 | - | 50.4 | . | - | -
CCOC(=O)C(Oc1ccc2c(-c3ccccc3)cc(=O)oc2c1)c1ccccc1 (centres undefined) | - | - | 78 | - | - | -
CCc1ccccc1SCc1noc(C(=O)NCC2CCCO2)c1C(=O)O (centres undefined) | - | - | - | - | - | -
Cc1ncc([N+](=O)[O-])n1Cc1ccc(Cl)cc1 | - | - | 82.6 | - | - | -
CCN(CC)S(=O)(=O)c1ccc(N2CCCC2)c(NS(=O)(=O)c2ccccc2)c1 | - | - | 63 | - | - | -
Cc1ccc2[nH]c(=O)c(C(c3nnnn3C3CCCC3)N(Cc3cccnc3)Cc3ccco3)cc2c1 (centres undefined) | - | - | 85 | - | - | -
CCC(=O)c1ccc(OCC(O)CN2CCN(c3ccc(F)cc3)CC2)cc1 (centres undefined) | - | - | - | - | - | -
O=S(=O)(NCc1cc(-c2ccccc2Cl)no1)c1ccc(Cl)cc1 | - | 73.9 | - | . | - | -
Cc1snnc1C(=O)NC(=S)Nc1ccccc1 | . | - | . | - | . | -
O=C(Nc1ccc(C(F)(F)F)cc1)c1cccnc1N1CCOCC1 | - | - | - | . | - | -
Cc1cc(C)c(NC(=O)c2ccc(CN3CCc4ccccc4C3)cc2)c(C)c1 | - | - | 73 | - | - | -
COc1ccc(N2CCN(Cc3cc(=O)oc4cc(-c5ccccc5)c(O)cc34)CC2)cc1 | - | - | - | - | - | -
Cc1ccc2[nH]c3c(c2c1)CCC3=O | - | - | - | - | - | -
Cc1cccc(C)c1OCC(=O)N/N=C/c1cc2c(cc1[N+](=O)[O-])OCO2 | - | - | - | . | - | -
Cc1c(C)n(CC(O)CN2C(=O)c3ccccc3S2(=O)=O)c2ccccc12 (centres undefined) | - | - | - | - | - | -
O=C(C1CCOCC1)N1CCC(CO)(CCc2ccccc2)CC1 | - | - | - | - | - | -
CC(CCc1ccccc1)NC(=O)Cc1ccc([N+](=O)[O-])cc1 (centres undefined) | - | - | 65 | . | - | -
COc1cc(/C=C/C(=O)Nc2ccc(N3CCCCC3)c(S(=O)(=O)Nc3ccccc3Cl)c2)cc(OC)c1OC | - | - | 53 | - | - | -
CCOc1ccc(S(=O)(=O)N2CCCCC2)c(C)c1C | - | - | 82 | - | - | -
COCCOC(=O)C1=C(C)NC(=O)N(C(C)=O)C1c1ccc(Cl)cc1 (centres undefined) | - | - | 88 | - | - | -
CCc1ccc(NC(=S)N(Cc2cccnc2)Cc2ccco2)cc1 | - | - | 99.7 | - | - | -
SMILES | MT stabilizer | CHOP inhibitor | Lmaj promast | bCat nuc transl | Autophagy HCS | Dynein cargo inh
COc1ccc(C(=O)Nc2nc3ccc(S(C)(=O)=O)cc3s2)cc1OC | - | - | - | - | - | -
COC(=O)c1cc2oc3ccccc3c2n1CC(=O)Nc1ccccc1OC | - | - | 83.0 | . | - | -
COCCCNC(=O)c1cc(C(=O)c2ccccc2Br)c[nH]1 | - | - | - | - | - | -
CSc1nsc(SCC(=O)N2CCCCC2)n1 | - | - | - | - | - | -
Cc1nn(-c2ccccc2)c(Cl)c1/C=N/Nc1nncc(=O)[nH]1 | . | - | . | - | . | -
C=CCNC(=O)/C(C#N)=C/c1ccc(OS(=O)(=O)c2ccc(C)cc2)c(OC)c1 | - | - | 91.5 | . | - | -
CCOC(=O)N1CCN(C(=O)c2ccccc2NC(=O)c2ccc(C(C)(C)C)cc2)CC1 | - | - | 73.7 | . | - | -
COC(=O)c1ccc(CN2CCN(C3CCCCC3)C(CCO)C2)cc1 (centres undefined) | - | - | 53.7 | - | - | -
Cc1ccc(Sc2ccc(N)cn2)cc1 | . | - | . | - | . | -
CCN1CCN(Cc2c(O)ccc3c2O/C(=C\C=C\c2ccccc2OC)C3=O)CC1 | - | - | 69 | - | - | -
NC(=S)Nc1cc2ccccc2c2ccccc12 | - | - | - | - | - | -
N#C/C(=C/c1ccc(CNC(=O)C(=O)Nc2cc(Cl)cc(Cl)c2)o1)C(=O)NCc1cccnc1 | - | 82.0 | - | - | - | -
CCCSC(=O)N(CC)CC(=O)Nc1c(CC)cccc1CC | - | - | - | - | - | -
C#CCOC(=O)CCCNc1ccc([N+](=O)[O-])cc1[N+](=O)[O-] | - | - | - | - | - | -
CCCCNC(=O)CSc1nc2ccccc2c(=O)n1Cc1ccc2c(c1)OCO2 | - | 86.3 | - | . | - | -
CC1=[N+](C)c2ccc3ccccc3c2C1(C)C | - | - | 92.8 | - | - | -
CCn1c(C)c2c(C)nnc(C)c2c1C | - | - | - | . | - | -
CC1CCCC(C)N1C(=S)SCC(=O)O (centres undefined) | - | - | - | - | - | -
COc1cccc(NC(=O)Nc2ccc(Cc3ccncc3)cc2)c1 | - | 70 | - | - | - | -
CCNc1nc(NC(C)C)nc(N(n2cnnc2)S(=O)(=O)c2ccc(C)cc2)n1 | - | - | 58 | - | - | -
COc1ccccc1/C=C/CN1CCN(Cc2ccc(C)o2)C(CCO)C1 (centres undefined) | - | - | - | - | - | -
Cc1cc(=O)n2c3ccccc3n(CC(O)CN3CCC(C)CC3)c2c1C#N (centres undefined) | - | - | - | - | - | -
O=C(c1cc(F)c(F)cc1Cl)N1CCN(c2ccc([N+](=O)[O-])c3ncccc23)CC1 | - | - | 57.4 | - | - | -
Cc1[nH][nH]c(=O)c1C(c1c(C)[nH][nH]c1=O)c1cn(Cc2ccccc2Cl)c2ccccc12 | 25 | - | - | - | - | -
CC1CCc2c(sc(NS(=O)(=O)c3ccccc3)c2C(=O)OC(C)C)C1 (centres undefined) | - | - | - | - | - | -
